Test system: MS2 coat protein
Assay: apparent Kd, MS2 coat protein; higher = weaker binding; RNA-MaP array; FMN 200 µM where present
Method in brief: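 Designs were transcribed by stalled E. coli RNA polymerase on Illumina sequencing-chip clusters. They were titrated with SNAP-549-labelled MS2 coat protein from 0.7 or 1.5 nM, doubling to 3 µM, without and then with constant ligand. Buffer: 100 mM Tris-HCl pH 7.5, 80 mM KCl, 4 mM MgCl2, BSA, DTT, yeast tRNA, Tween-20. Green signal was normalised to red-channel RNA signal and control-cluster median Fmax. Apparent Kd is the median of filtered per-cluster binding-curve fits.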

[1] = designed as: OFF switch for flavin mononucleotide, no ligand
[2] = ligand present: flavin mononucleotide, designed as: OFF switch for flavin mononucleotide
[3] = designed as: ON switch for flavin mononucleotide, no ligand
[4] = ligand present: flavin mononucleotide, designed as: ON switch for flavin mononucleotide

Row | Sequence | apparent Kd [1] | apparent Kd [2] | apparent Kd [3] | apparent Kd [4]
1 | GGCCUACGAGGAUAUCGCUAGCGGGACAUGAGGAUCACCCAUGUGUCGGACCGCGUCAUGCGAGAAGGUGUAAUGA | 17.6 nM | 18.4 nM |  | 
2 | UUGUUUGUAGUGAGGAUAUCGUUGAGGAAGAGGAUCGAGAAGGCACAUGAGGAUCACCCAUGUUAGAUGUGGUU | 170 nM | 198 nM |  | 
3 | AUACAUGAGGAUCACCCAUGUAAUUAAUUAAUUAAUAAGAUCUAGGAUAUCAGCUCGAAUAGAGCUGAGAAGGAGAUCACAUGU |  |  | 23 nM | 14.4 nM
4 | UUACUCAUGUAAGGAUAUGCAGCCGUUUCGGCUGCAGAAGGUACUAUAAUACAUGAGGAUCACCCAUGUCUUUUGAAUUUAGAC |  |  | 91.4 nM | 33.3 nM
5 | AGCUGUGACGUUACAGUUCCGUUACAUGAGGAUCACCCAUGUCAGGAUAUAUGCACUCUUGAAUCAUAGAAGGGACAGAGGUGG | 161 nM | 157 nM |  | 
6 | AUGAAAUACUAGCACGGCGCGGCACAGGAUAUGCCUCAACAUGAGGAUCACCCAUGUCACUGUAGGUAGAAGGGUGUUAGCGAA |  |  | 18.4 nM | 5.52 nM
7 | GUCAGCUCGUGAGGAUAUACAACACUGCUUUGGCAGUGUAUUAAGAUCACAUGAGGAUCACCCAUGUAGAAGGCACGAGCUGAU | 13.2 nM | 228 nM |  | 
8 | GGUCCACGAGGAUAUCGAUUUUAGUACAUGAGGAUCACCCAUGUUGUCCAGGUUUCGAUUCGAGAAGGCGUGGGCC | 22.2 nM | 24.6 nM |  | 
9 | GCUUGUAGAGGAUAUACAAGGGCCUUAGCGGAAAACUCCGCACAUGAGGAUCACCCAUGUAGAAGGCUACCACC | 16.1 nM | 97.9 nM |  | 
10 | ACCUUACAUGAGGAUCACCCAUGUUAGGAUAUCUCGCCCGCGCAAACACAGCGCAGGCAGAGAAGGGACGCGGG | 31.8 nM | 32.8 nM |  | 
11 | UGAUAGGACAGAGGAUAUACCGAUAGGAUCUACUAUCGAAGAAUCCUUACAUGAGGAUCACCCAUGUAGAAGGCUGUCCUAUCU | 20.4 nM | 29.6 nM |  | 
12 | CUGUUAUAGAUCCAUUUUUUCAACAUGAGGAUCACCCAUGUGCAGGAUAUCGUGAUUAUUUUCAUCGAGAAGGGCAUAAUCACG | 46.6 nM | 51 nM |  | 
13 | CGCUGUCACGCAGGAUAUGCAUUGGAUUCCAAUGCAGAAGGGCGAUUACAUGAGGAUCACCCAUGUGUCGACAGUGAAGAAGAG |  |  | 599 nM | 44 nM
14 | CGCAACAUACAGAAGGAGUAAUUUAGAAGUGUACUAGGAUAUGUUUACAUGAGGAUCACCCAUGUCGAUGGGUAAAUAGUUGCG | 988 nM | 437 nM |  | 
15 | CCGAAUGUCACAGGAUAUGGUCCGGGCACGCGACCAGAAGGGUGAUCUUACAUGAGGAUCACCCAUGUAUAGGCGUUAGGCUAC |  |  | 32.9 nM | 442 nM
16 | AUCAUGUCAGGAUAUGUGACAUGGAUCUUCGGAUCAAGAUCACAGAAGGGACAUGAGGAUCACCCAUGUCGAUC | 98.8 nM | 53.4 nM |  | 
17 | GGAUAGGACAGAGGAUAUACGGAUAGGAUCUACUAUCCUCCUUAAAUAACAUGAGGAUCACCCAUGUAGAAGGCUGUCCUAUCG | 16.9 nM | 40.5 nM |  | 
18 | UCACAGGGAGGAUAUACAUGAGGAUCACCCAUGUGAAUCUUCGACCUGCAGGUACUUUGUAGAAGGCCCAGUGG | 107 nM | 123 nM |  | 
19 | GCCAUCGUAUGAGGAUAUGGCGCCGAAACGGUGCCAGAAGGCAUGUCAAUAGACAUGAGGAUCACCCAUGUGUUAUCGAUGGCA |  |  | 134 nM | 11.9 nM
20 | CUCUUGUGAGGAUAUCAGGUGUGCUAGCGUACUGGUACAUCUGAGAAGGCACAUGAGGAUCACCCAUGUUUCAA | 118 nM | 21.9 nM |  | 
21 | CCGCCAUGAGGAUAUCCAUCUGGAUCAGACUAGAUCCUGAUGGAGAAGGGACAUGAGGAUCACCCAUGUUGCGG | 62.8 nM | 55.1 nM |  | 

Row | Sequence | apparent Kd [1] | apparent Kd [2] | apparent Kd [3] | apparent Kd [4]
22 | AACAGUACAGGAUAUACAUGAGGAUCACCCAUGUGAGAAACCACUGGCGUACCAGAAAGUAGAAGGGUACUGGA | 79.7 nM | 97.8 nM |  | 
23 | UGCCUGCAGUCAGGAUAUGAUAACUGGGUAUGGUCUUUGUAACGACAUGAGGAUCACCCAUGUUUUUAGAAGGGACGUGUCAGC | 363 nM | 127 nM |  | 
24 | UUAAAUCAUGUAGGAUAUGCAUGGCGAAGCUACGCAGAAGGACAUGAGGAUCACCCAUGUUAAAGCUACCGAGUACGGUGGCAA | 121 nM | 193 nM |  | 
25 | AUAAUGUAAGGAUAUCAGUCGACUAGCUGCGGCUAGUCGACUGAGAAGGUACAUGAGGAUCACCCAUGUGUUCC | 133 nM | 868 nM |  | 
26 | UGUCGGAGCAGAGGAUAUUACAUGAGGAUCACCCAUGUAUGAACCAAUAGCUGGAAACAGCAAUGUAAGAAGGCUGUUCCGACA | 11.9 nM | 134 nM |  | 
27 | GAUGGACAUGAGGAUCACCCAUGUAAGGAUAUUGAUUGUGGCUAUAAAUGGUUACGGUCGAGAAGGUACUCGUC | 82.2 nM | 78.8 nM |  | 
28 | CGCGAACAGGCUAACAUGAGGAUCACCCAUGUGGACUCAUGGUAGGAUAUCGGGAAGGAGGAAACCGAGAAGGGCCGGUGAGCU |  |  | 65.6 nM | 86.5 nM
29 | AUUACGUCAGGAUAUCUGAUGUCUAACUUCGGUUAGACAUCAGAGAAGGGACAUGAGGAUCACCCAUGUAAUAG | 54.5 nM | 56.2 nM |  | 
30 | UAGAUUAGAAGUUAACAUGAGGAUCACCCAUGUAUUGGAACAGAGGAUAUGCAUGUUUGAUAGUAGCAGAAGGCUGAAGGUGGA |  |  | 98.1 nM | 104 nM
31 | CGCGAACAUGAGGAUCACCCAUGUGGGUGGAACGUAGGAUAUACGUAGGUCUUUAAUACAGUAGAAGGACGUUCGC |  |  | 264 nM | 118 nM
32 | GAUCCACAUGAGGAUCACCCAUGUGAGGAUAUGAUACUAUGUACUUCGGUACAUAGUAUCAGAAGGCACAUUGA | 114 nM | 65.9 nM |  | 
33 | UCAUGAUGGAAGAAGGGAGUCGUGCAUAACAACUCAGGAUAUUUCACAUGAGGAUCACCCAUGUCGAAGUAACAAUGUUGAUUA | 15.9 nM | 28 nM |  | 
34 | GGUCGUCUCAUUAACAUGAGGAUCACCCAUGUCAAAAGACAUGAGGAUAUGGAUCCUAAUUGGAUCCAGAAGGCAUGGACGACC |  |  | 1110 nM | 60.4 nM
35 | UUUAUGUAAGGAUAUGCGGGCGGGCGUGAAAAUGUUUGUUUGUAGAAGGUACAUGAGGAUCACCCAUGUAGUGG | 145 nM | 201 nM |  | 
36 | AGUAGAUCAGGAUAUACAUAAAUGAUAAUUAUGUAACUUCUACAUGAGGAUCACCCAUGUAGAAGGGAUCUACA | 12.6 nM | 13.1 nM |  | 
37 | AGAUGACAAAGUCAUCUCGCUUUGACAUGAGGAUCACCCAUGUAGGAUAUAUUACUCAAAGAGUAAUAGAAGGACAUGUGUCUU | 37.2 nM | 104 nM |  | 
38 | ACUUUACGAGGAUAUACUGUCGGGCCUCGGGCGUCCAUGCGACAUGAGGAUCACCCAUGUAGAAGGCGUUUACU | 25.1 nM | 51.5 nM |  | 
39 | AGAUGGUAGAUAGGAUAUCAUGUGCUGACAUGAGGAUCACCCAUGUAGGGACGUCAGUCCAAUUAUGAGAAGGAUCUACCAUCU |  |  | 61 nM | 39.3 nM
40 | UGUGCCUCGAGAGGAUAUAUACAUGAGGAUCACCCAUGUAACGAGGUGGAAACACCUCGAAAUGUAUAGAAGGCUCGAGGCACA | 27.7 nM | 49.6 nM |  | 
41 | UUAAAUCAUGUAGGAUAUGCAUGGCGAAGCUACGCAGAAGGACAUGAGGAUCACCCAUGUGCUAGCGUCUGAGUACAGAUGCAA | 39.3 nM | 259 nM |  | 
42 | AAAAUCACAUGAGGAUCACCCAUGUACCGAGCUAGGGCUACAUAGGAUAUGACAAGUAUAGCUUGUCAGAAGGGUGAGUCUCGC |  |  | 166 nM | 258 nM

Source: the EternaBench riboswitch data
